Results: ChEMBL document CHEMBL1155761, “Isolation and structure of five new cancer cell growth inhibitory bufadienolides from the Chinese traditional drug Ch'an Su” (J Nat Prod, 2001)
Values after ≈ are worked out from the molar mass of the structure shown.

Columns and labels:
Type in all cases: functional, cell-based
[1] = test system: KB; test: Cytotoxicity against human KB cells after 72 hrs by MTT assay
Procedure, shortened: (§1)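 Cells seeded per well in 0.2 mL culture medium: 2 × 10^4 cells for KB and HL-60, 5 × 10^3 cells for MH-60. Treated in triplicate with graded concentrations of test samples (5 µL added per well), then incubated 72 h at 37 °C in 5% CO2.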

[2] = test system: HL-60; test: Cytotoxicity against human HL60 cells after 72 hrs by MTT assay; settings: HL-60, 72 h; procedure, shortened: as §1
[3] = test system: MH60; test: Cytotoxicity against mouse MH60 cells after 72 hrs by MTT assay; settings: MH60, 72 h; procedure, shortened: as §1
[4] = test system: BXPC-3; test: Cytotoxicity against human BxPC3 cells after 72 hrs by MTT assay; settings: BXPC-3, 72 h
[5] = test system: MCF7; test: Cytotoxicity against human MCF7 cells after 72 hrs by MTT assay; settings: MCF7, 72 h
[6] = test system: SF-268; test: Cytotoxicity against human SF268 cells after 72 hrs by MTT assay; settings: SF-268, 72 h
[7] = test system: NCI-H460; test: Cytotoxicity against human NCI-H460 cells after 72 hrs by MTT assay; settings: NCI-H460, 72 h
[8] = test system: KM-20L2; test: Cytotoxicity against human KM20L2 cells after 72 hrs by MTT assay; settings: KM-20L2, 72 h
[9] = test system: DU-145; test: Cytotoxicity against human DU145 cells after 72 hrs by MTT assay; settings: DU-145, 72 h

SMILES	IC50 [1]	IC50 [2]	IC50 [3]	IC50 [4]	IC50 [5]	IC50 [6]	IC50 [7]	IC50 [8]	IC50 [9]
C[C@]12CC[C@H](O)C[C@H]1CC[C@@H]1[C@@H]2C[C@@H](O)[C@]2(C)[C@@H](c3ccc(=O)oc3)C[C@H]3O[C@]132	0.97 µg/mL (≈ 2.42 µM)	0.045 µg/mL (≈ 0.112 µM)	> 25 µg/mL	0.12 µg/mL (≈ 0.3 µM)	0.066 µg/mL (≈ 0.165 µM)	0.046 µg/mL (≈ 0.115 µM)	0.017 µg/mL (≈ 0.0424 µM)	0.012 µg/mL (≈ 0.03 µM)	0.041 µg/mL (≈ 0.102 µM)
C[C@]12CC[C@H]3[C@@H](CC[C@@H]4C[C@@H](O)CC[C@@]43C=O)[C@]13OC3[C@H](O)[C@@H]2c1ccc(=O)oc1 (some centres not stated)	0.65 µg/mL (≈ 1.57 µM)	3 µg/mL (≈ 7.24 µM)	> 25 µg/mL	> 1 µg/mL	> 1 µg/mL	> 1 µg/mL	> 1 µg/mL	> 1 µg/mL	> 1 µg/mL
C[C@]12[C@H](CC[C@@H]3[C@@H]1CC[C@]1(C)[C@@H](c4ccc(=O)oc4)CC[C@]31O)C[C@@H](O)C[C@H]2O	0.19 µg/mL (≈ 0.472 µM)	< 0.01 µg/mL	> 25 µg/mL	0.024 µg/mL (≈ 0.0596 µM)	0.012 µg/mL (≈ 0.0298 µM)	0.0044 µg/mL (≈ 0.0109 µM)	0.014 µg/mL (≈ 0.0348 µM)	0.011 µg/mL (≈ 0.0273 µM)	0.005 µg/mL (≈ 0.0124 µM)
C[C@]12CC[C@H]3[C@@H](CC[C@@H]4C[C@@H](O)CC[C@@]43C=O)[C@@]1(O)CC[C@@H]2c1ccc(=O)oc1		< 0.01 µg/mL	> 25 µg/mL	0.014 µg/mL (≈ 0.035 µM)	0.0072 µg/mL (≈ 0.018 µM)	0.0047 µg/mL (≈ 0.0117 µM)	0.018 µg/mL (≈ 0.0449 µM)	0.0082 µg/mL (≈ 0.0205 µM)	0.0046 µg/mL (≈ 0.0115 µM)
C[C@]12CC[C@H](OC=O)C[C@H]1CC[C@@H]1[C@@H]2CC[C@]2(C)[C@@H](c3ccc(=O)oc3)C[C@H]3O[C@]132	3.4 µg/mL (≈ 8.24 µM)	1 µg/mL (≈ 2.42 µM)	8.1 µg/mL (≈ 19.6 µM)	1.6 µg/mL (≈ 3.88 µM)	0.6 µg/mL (≈ 1.45 µM)	0.38 µg/mL (≈ 0.921 µM)	0.53 µg/mL (≈ 1.28 µM)	0.54 µg/mL (≈ 1.31 µM)	0.42 µg/mL (≈ 1.02 µM)
CC(=O)O[C@H]1[C@H]2O[C@]23[C@@H]2C[C@H](O)[C@@H]4C[C@@H](O)CC[C@]4(C)[C@H]2CC[C@]3(C)[C@H]1c1ccc(=O)oc1	0.87 µg/mL (≈ 1.9 µM)	0.038 µg/mL (≈ 0.0829 µM)	> 25 µg/mL	0.46 µg/mL (≈ 1 µM)	0.36 µg/mL (≈ 0.785 µM)	0.32 µg/mL (≈ 0.698 µM)	0.74 µg/mL (≈ 1.61 µM)	0.28 µg/mL (≈ 0.611 µM)	0.21 µg/mL (≈ 0.458 µM)
C[C@]12CC[C@H]3[C@@H](CC[C@@H]4C[C@@H](O)CC[C@@]43CO)[C@]13O[C@@H]3C[C@@H]2c1ccc(=O)oc1	1.2 µg/mL (≈ 3 µM)	0.48 µg/mL (≈ 1.2 µM)	> 25 µg/mL	0.63 µg/mL (≈ 1.57 µM)	0.33 µg/mL (≈ 0.824 µM)	0.25 µg/mL (≈ 0.624 µM)	0.44 µg/mL (≈ 1.1 µM)	0.45 µg/mL (≈ 1.12 µM)	0.38 µg/mL (≈ 0.949 µM)
CC(=O)O[C@H]1C[C@]2(O)[C@@H]3CC[C@]4(O)C[C@@H](O)CC[C@]4(C)[C@H]3CC[C@]2(C)[C@H]1c1ccc(=O)oc1	0.2 µg/mL (≈ 0.434 µM)	< 0.01 µg/mL	> 25 µg/mL	0.11 µg/mL (≈ 0.239 µM)	0.046 µg/mL (≈ 0.0999 µM)	0.033 µg/mL (≈ 0.0717 µM)	0.048 µg/mL (≈ 0.104 µM)	0.034 µg/mL (≈ 0.0738 µM)	0.024 µg/mL (≈ 0.0521 µM)
CC(=O)O[C@H]1[C@H]2O[C@]23[C@@H]2CC[C@@H]4C[C@@H](O)CC[C@]4(C)[C@H]2C[C@@H](O)[C@]3(C)[C@H]1c1ccc(=O)oc1	0.79 µg/mL (≈ 1.72 µM)	< 0.01 µg/mL	> 25 µg/mL						
C[C@]12CC[C@H]3[C@@H](CC[C@@H]4C[C@@H](O)CC[C@@]43CO)[C@]13O[C@@H]3[C@H](O)[C@@H]2c1ccc(=O)oc1	3.9 µg/mL (≈ 9.36 µM)	0.49 µg/mL (≈ 1.18 µM)	> 25 µg/mL						
C[C@]12CC[C@H](O)C[C@H]1CC[C@@H]1[C@@H]2CC[C@]2(C)[C@@H](c3ccc(=O)oc3)CC[C@]12O [BUFALIN]	0.67 µg/mL (≈ 1.73 µM)	< 0.01 µg/mL	> 25 µg/mL						
C[C@]12CC[C@H](O)C[C@H]1CC[C@@H]1[C@@H]2CC[C@]2(C)[C@@H](c3ccc(=O)oc3)C[C@H]3O[C@]132 [BUFOGENIN]	1.3 µg/mL (≈ 3.38 µM)	0.5 µg/mL (≈ 1.3 µM)	10 µg/mL (≈ 26 µM)						
CC(=O)O[C@H]1C[C@]2(O)[C@@H]3CC[C@@H]4C[C@@H](O)CC[C@]4(C)[C@H]3CC[C@]2(C)[C@H]1c1ccc(=O)oc1 [BUFOTALIN]	0.19 µg/mL (≈ 0.427 µM)	< 0.01 µg/mL	> 25 µg/mL						
CC(=O)O[C@H]1[C@H]2O[C@]23[C@@H]2CC[C@@H]4C[C@@H](O)CC[C@]4(C)[C@H]2CC[C@]3(C)[C@H]1c1ccc(=O)oc1 [CINOBUFAGIN]	0.21 µg/mL (≈ 0.475 µM)	< 0.01 µg/mL	> 25 µg/mL						
CC(=O)O[C@H]1[C@H]2O[C@]23[C@@H]2CC[C@]4(O)C[C@@H](O)CC[C@]4(C)[C@H]2CC[C@]3(C)[C@H]1c1ccc(=O)oc1 [CINOBUFOTALIN]	0.37 µg/mL (≈ 0.807 µM)	0.047 µg/mL (≈ 0.102 µM)	> 25 µg/mL						
C[C@]12CC[C@H](O)C[C@H]1CC[C@@H]1[C@@H]2CC[C@]2(C)[C@@H](c3ccc(=O)oc3)[C@@H](O)C[C@]12O [DESACETYLBUFOTALIN]	0.79 µg/mL (≈ 1.96 µM)	0.025 µg/mL (≈ 0.0621 µM)	> 25 µg/mL						
C[C@]12CC[C@H](O)C[C@H]1CC[C@@H]1[C@@H]2CC[C@]2(C)[C@@H](c3ccc(=O)oc3)[C@@H](O)[C@H]3O[C@]132 [DESACETYLCINOBUFAGIN]	0.44 µg/mL (≈ 1.1 µM)	1 µg/mL (≈ 2.5 µM)	> 25 µg/mL						
C[C@]12CC[C@H](O)C[C@@]1(O)CC[C@@H]1[C@@H]2CC[C@]2(C)[C@@H](c3ccc(=O)oc3)[C@@H](O)[C@H]3O[C@]132 [DESACETYLCINOBUFOTALIN]	10 µg/mL (≈ 24 µM)	4.3 µg/mL (≈ 10.3 µM)	> 25 µg/mL						
C[C@]12CC[C@H](O)C[C@H]1CC[C@@H]1[C@@H]2[C@H](O)C[C@]2(C)[C@@H](c3ccc(=O)oc3)CC[C@]12O [GAMABUFOTALIN]	0.75 µg/mL (≈ 1.86 µM)	0.014 µg/mL (≈ 0.0348 µM)	> 25 µg/mL						
C[C@]12CC[C@H](O)C[C@@]1(O)CC[C@@H]1[C@@H]2CC[C@]2(C)[C@@H](c3ccc(=O)oc3)CC[C@]12O [TELOCINOBUFAGIN]	1.3 µg/mL (≈ 3.23 µM)	< 0.01 µg/mL	> 25 µg/mL						
